# Source: PubChem BioAssay AID602158 (Broad Institute, 2011)
# Inconclusive results are not listed. Active and inactive are the calls of the source.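 Rule for the calls: active = half-maximal potency at or below twice the top valid dose in every separate test run, with falling signal; inconclusive = runs disagree, or flat 30 to 70% inhibition, or poor fit; inactive = inactive in every run, including rising signal.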
# Biological target: Serine/threonine-protein kinase 33 (Homo sapiens) (UniProt Q9BYT3)
# Sequence (Q9BYT3 whole entry, looked up): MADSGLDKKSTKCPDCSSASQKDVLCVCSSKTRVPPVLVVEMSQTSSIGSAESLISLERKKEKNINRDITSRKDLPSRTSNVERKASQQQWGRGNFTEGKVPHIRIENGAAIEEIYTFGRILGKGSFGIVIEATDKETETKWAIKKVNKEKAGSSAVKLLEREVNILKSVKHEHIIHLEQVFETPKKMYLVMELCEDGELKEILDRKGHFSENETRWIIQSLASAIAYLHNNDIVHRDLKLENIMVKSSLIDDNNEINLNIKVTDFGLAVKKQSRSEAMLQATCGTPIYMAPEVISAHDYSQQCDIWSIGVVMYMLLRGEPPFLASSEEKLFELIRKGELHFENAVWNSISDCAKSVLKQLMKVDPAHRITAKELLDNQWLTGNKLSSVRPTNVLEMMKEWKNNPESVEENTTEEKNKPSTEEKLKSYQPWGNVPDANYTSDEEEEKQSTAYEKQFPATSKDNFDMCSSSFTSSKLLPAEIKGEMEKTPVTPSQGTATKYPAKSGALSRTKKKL
# Assay: inhibition of purified STK33 phosphorylating MBP – biochemical, ADP-Glo luminescence, dry powder, set 3, dose response (AID 602158)
# Details: purified STK33, MBP phosphorylation
# Procedure, shortened: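 Also added: MBP as phosphorylation substrate, ATP/Mg with ATP at its Km | Test system: Purified STK33 kinase enzyme | Medium: MOPS-based assay buffer, pH 7.0, with BSA and BME | Incubation: 15 min enzyme–compound preincubation at room temperature, 60 min kinase reaction | Measured by: ADP-Glo luminescence with two-stage reagent development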
row,Structure (SMILES),AC50
1,O=C(Nc1ccccc1-c1nc2ccccc2[nH]c1=O)c1ccccc1F,4.86 µM
2,O=C(Nc1ccccc1-c1nc2ccccc2[nH]c1=O)c1nccs1,0.522 µM
3,COc1cccc(C(=O)Nc2ccccc2-c2nc3ccccc3[nH]c2=O)c1,2.24 µM
4,O=c1[nH]c2ccccc2nc1-c1ccccc1NS(=O)(=O)c1ccccc1,7.25 µM
5,Cc1ccc(C(=O)Nc2ccccc2-c2nc3ccccc3[nH]c2=O)cc1,0.763 µM
6,O=C(Nc1ccccc1-c1nc2ccccc2[nH]c1=O)c1ccccc1,0.165 µM

# Second part, the molecule after the results:
row,AC50,Structure (SMILES)
1,0.297 µM,O=C(Nc1ccccc1-c1nc2ccccc2[nH]c1=O)c1ccc(Cl)cc1
2,1.55 µM,Cc1cccc(C(=O)Nc2ccccc2-c2nc3ccccc3[nH]c2=O)c1
3,0.38 µM,O=C(Nc1ccccc1-c1nc2ccccc2[nH]c1=O)c1ccc(Cl)s1
4,1.54 µM,O=c1[nH]c2ccccc2nc1-c1ccccc1NCc1ccccn1

# Same assay, conditions: purified STK33, MBP phosphorylation, at 10 µM (top of the series)
row,Structure (SMILES),"activity change, negative = inhibition"
1,O=C(Nc1ccccc1-c1nc2ccccc2[nH]c1=O)C1CC1,inactive
2,O=C(Nc1ccccc1-c1nc2ccccc2[nH]c1=O)c1ccccc1Cl,inactive
3,O=c1[nH]c2ccccc2nc1-c1ccccc1NCC1CC1,inactive
4,CC(C)C(=O)Nc1ccccc1-c1nc2ccccc2[nH]c1=O,inactive
5,O=c1[nH]c2ccccc2nc1-c1ccccc1NCc1ccc(F)cc1,inactive
6,O=c1[nH]c2ccccc2nc1-c1ccccc1NCc1ccccc1,inactive
7,O=c1[nH]c2ccccc2nc1-c1ccccc1NS(=O)(=O)c1cccs1,inactive
8,Cc1ccccc1C(=O)Nc1ccccc1-c1nc2ccccc2[nH]c1=O,inactive
9,O=C(Nc1ccccc1-c1nc2cc3ccccc3cc2[nH]c1=O)c1cccs1,inactive
10,O=c1[nH]c2ccccc2nc1-c1ccccc1NS(=O)(=O)c1cccnc1,inactive

# More lines, now with the values ahead:
row,"activity change, negative = inhibition",Structure (SMILES)
1,inactive,O=c1[nH]c2ccccc2nc1-c1ccccc1NCc1cccnc1
2,inactive,COc1ccccc1C(=O)Nc1ccccc1-c1nc2ccccc2[nH]c1=O
3,inactive,O=C(Nc1ccccc1-c1nc2ccccc2[nH]c1=O)c1cc2ccccc2s1
4,inactive,O=C(Nc1ccccc1-c1nc2ccccc2[nH]c1=O)C1CCCC1
